Screens deposited in PubChem BioAssay by The Scripps Research Institute Molecular Screening Center.
ABHD4 inh: ABHD4 (mouse) inhibition, primary FP screen | inhibition, % at 8.92 µM | actives 0.54% (n = 370,000) | purified mABHD4, FP-Rh probe fluorescence polarization | Q8VD66;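 active means inhibition exceeding the mean over every tested compound plus 3 SD, cut at about 30% in these data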;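 further: 0% = plate median of compound wells and 100% = S159A mutant with DMSO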
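system = mouse ABHD4 enzyme, wild type | medium = HEPES pH 7.0, NaCl, Pluronic buffer | also added = FP-Rh probe | incubation = Enzyme–compound pre-incubation 45 min, then probe 60 min, both 25 °C | technique = fluorescence polarization, excitation 525 nm, emission 598 nm, BODIPY TMR filters | controls = S159A mutant high control, sample median low control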
TCR CD3 inh: human TCR-CD3 binding inhibition. TAMRA-labeled TCR probe fluorescence, biochemical. inhibition, % at 9.4 µM. actives 0.37% (n = 360,000). AID 651800; in the data active means inhibition above about 19%;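 further: recombinant mutant TCR 2C K166C tagged with TAMRA read by polarization; 0% = receptor in buffer alone and 100% = receptor with positive control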
PRMT1 inh: inhibitors of human PRMT1. recombinant PRMT1, activity-based probe fluorescence polarization. inhibition, % at 2.79 µM. actives 1.3% (n = 370,000). AID 652257;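 active means inhibition above about 21% made by adding two undisclosed values, limit read from the data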
SIAE primary: inhibitors of human sialic acid acetylesterase SIAE; Q9HAT2; SIAE FP-Rh probe binding, fluorescence polarization; inhibition, % at 9.66 µM; actives 0.69% (n = 370,000);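 active means inhibition above a cutoff: mean of compounds within the control limits plus 3 SD of those, cut at about 17% in these data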;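 further: 0% = plate median of compound wells and 100% = probe without SIAE protein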
HTRA1 inhibitor: blocks human HTRA1 serine peptidase | Q92743 | recombinant HTRA1, FP-rhodamine activity-based probe, fluorescence polarization | inhibition, % at 5.96 µM | actives 0.5% (n = 340,000); in the data active means inhibition above about 36%;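 further: 0% = enzyme with DMSO and 100% = wells lacking enzyme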
Target sequence (Q92743 whole entry, looked up): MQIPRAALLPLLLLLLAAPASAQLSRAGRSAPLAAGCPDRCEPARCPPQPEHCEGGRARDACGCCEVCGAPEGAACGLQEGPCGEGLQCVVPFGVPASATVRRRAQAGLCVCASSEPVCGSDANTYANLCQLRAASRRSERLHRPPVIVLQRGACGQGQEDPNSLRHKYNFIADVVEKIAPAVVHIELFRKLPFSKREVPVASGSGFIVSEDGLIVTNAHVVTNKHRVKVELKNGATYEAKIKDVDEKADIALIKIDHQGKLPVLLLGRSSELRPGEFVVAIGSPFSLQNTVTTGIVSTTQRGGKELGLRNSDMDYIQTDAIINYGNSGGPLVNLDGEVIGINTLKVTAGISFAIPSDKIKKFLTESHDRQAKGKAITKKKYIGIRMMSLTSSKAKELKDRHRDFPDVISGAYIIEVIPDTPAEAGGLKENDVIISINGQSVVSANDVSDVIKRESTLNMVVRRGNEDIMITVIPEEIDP
SIAE confirm: human SIAE inhibition, confirmation. shares compounds with SIAE primary. SIAE FP-Rh activity-based probe, fluorescence polarization. inhibition, % at 9.66 µM. actives 13% (n = 2,300);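 active means mean inhibition of the replicates above the hit cutoff set in the primary screen, cut at about 17% in these data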;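 further: 0% = SIAE with DMSO and probe and 100% = probe without SIAE; inhibitors lower polarization as more probe stays unbound to SIAE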
An asterisk follows results filed as active; . = no result given. Hits are enriched below; roughly 2.5% of the tested compounds scored in any of these assays.

SMILES	ABHD4 inh	TCR CD3 inh	PRMT1 inh	SIAE primary	HTRA1 inhibitor	SIAE confirm
CCOc1ccc(OCc2ccc(C(=O)O)o2)cc1	4	-3	3	39*	4	-1
S=C(Nc1ccc(Cl)cc1)N1CCN(Cc2ccccc2)CC1	-2	-6	1	18*	-9	6
Cc1[nH]c2ccccc2c1CC#N	-8	3	-4	-5	2	.
CCOC(=O)CN(C(=O)CSc1nnc2c(n1)[nH]c1ccccc12)c1ccccc1	-10	-9	1	23*	-3	-37
COc1ccccc1OCC(=O)N/N=C/c1cccc2cccnc12	-1	-11	-1	-4	0	.
CC(=O)N1CCc2cc(S(=O)(=O)NCCC(=O)N(C)Cc3ccccc3F)ccc21	-8	.	-3	5	.	.
COc1ccc2c(c1)CCC1=C2NC(=S)NC1c1ccc(N(C)C)cc1 (centres undefined)	15	1	17	7	4	.
O=C(CCNS(=O)(=O)c1ccccc1)NCCCSc1ccccc1	-11	0	5	4	0	.
O=C1NC[C@@H](CCCCN2CCN(Cc3ccccc3)C(=O)C2=O)N(CCC2CCCCC2)C1=O	-4	-15	1	18*	.	5
CS(=O)(=O)c1ccc(C(=O)OCC#CCSc2nnc(-c3cccc4ccccc34)o2)cc1	0	.	3	6	.	.
O=S(=O)(c1ccccc1Cl)N1CCC(O)(c2cccnc2)CC1	-4	6	-1	20*	0	2
CC(OC(=O)c1ccc(Cl)nc1)C(=O)N1CCc2ccccc21 (centres undefined)	-2	-5	2	19*	0	2
CCOC(=O)Cc1nc(N2CCN(C=O)CC2)c2c(C)c(C(=O)OCC)sc2n1	-2	.	-3	3	.	.
Cc1nn(-c2ccccc2)c(N2CCCC2)c1/C=N/NC(=S)Nc1cc(C(F)(F)F)ccc1Cl	6	4	0	8	-5	.
CCCN(CCC)S(=O)(=O)c1ccc(C(=O)OCCN2C(=O)c3cccc4c(N5CCOCC5)ccc(c34)C2=O)cc1	.	.	.	.	-3	.
O=C(NCCc1ccccc1)OCc1cn(Cc2ccc(C(F)(F)F)cc2)nn1	5	.	2	-1	.	.
C[C@H]1[C@@H](NC(=O)c2ccc(C(C)(C)C)cc2)CC[C@@]23CCCN2C(=O)CCC[C@@H]13	6	.	3	-7	.	.
CC(C)NC(=O)Nc1ccc2c(c1)C(=O)N([C@H](C)CO)C[C@H](C)[C@@H](CN(C)S(=O)(=O)c1ccccc1)O2	0	-2	-1	-2	3	.
CCOC(=O)c1sc(NC(=O)Nc2cccc(Cl)c2)cc1C	-4	1	3	18*	-7	-6
CN(C)c1cccc(-c2cnc(N3CCC(C(N)=O)CC3)s2)c1	26	.	3	7	.	.
CC[C@H](C)[C@@H](CO)NC(=O)[C@H]1O[C@@H](n2ccc(=O)[nH]c2=O)[C@H](O)[C@@H]1O	6	1	0	88*	.	78*
COc1ccc(C(=O)NC(=S)Nc2cccc3cc(O)ccc23)cc1OC	4	-3	4	28*	-13	6
O=C(Nc1ccccc1)Nc1nc2ncccn2c1-c1ccc(F)cc1	-4	.	1	0	.	.
NNc1nc2c(-c3cccc(C(F)(F)F)c3)nnn2c2ccccc12	15	2	-3	22*	-22	-10
O=C(NCc1cccc2ccccc12)C1CCCN(c2nc3ccccc3o2)C1 (centres undefined)	-9	.	0	1	.	.
SMILES	ABHD4 inh	TCR CD3 inh	PRMT1 inh	SIAE primary	HTRA1 inhibitor	SIAE confirm
CC(COc1ccc(F)cc1)CN1CCC(C(O)(c2ccccc2)c2ccccc2)CC1 (centres undefined)	10	.	-2	-2	.	.
COC(=O)CNC(c1ccccc1)c1cc(Br)ccc1NC(=O)CCN1CCOCC1 (centres undefined)	6	3	19	1	-41	.
O=C(C[C@H]1C[C@H](C(=O)N2CCOCC2)[C@@]2(CCC3CCCC3)c3[nH]c4cc(-c5ccco5)ccc4c3CCN2C1=O)NCCC1=CCCCC1	.	.	.	.	1	.
CCOc1ccc(NC(=S)Nc2cccc3ccccc23)cc1	0	3	2	18*	1	0
COc1cc(C(=O)Nc2scc(-c3ccc(Br)cc3)c2C(=O)O)cc(OC)c1OC	-37	-1	-6	23*	-1	31*
CCN(C(=O)COC(=O)CCC(=O)c1ccc(C)cc1)c1c(N)n(Cc2ccccc2)c(=O)[nH]c1=O	5	-3	6	0	0	.
Cc1ccc(CNC2CCC23CCC(c2ccccc2)CC3)o1 (centres undefined)	6	.	-3	-2	.	.
CC(=O)c1cccc(NC(=S)NCCCCc2ccccc2)c1	-9	1	1	42*	-35	47*
CCOC(=O)c1c(NS(=O)(=O)Cc2ccccc2)sc2c1CCCC2	9	4	4	15	-10	.
CC(Sc1nnc(NC2CCCCC2)s1)C(=O)Nc1ccc2c(c1)C(=O)c1ccccc1C2=O (centres undefined)	11	-4	0	24*	10	-25
COc1ccccc1C1=NOC(Cn2c(NCCCO)nc3c2c(=O)n(C)c(=O)n3C)C1 (centres undefined)	7	9	-2	7	-3	.
CCNC(=O)OCCN1C(=O)CCC12CCC(c1ccc(Cl)cc1)CC2 (centres undefined)	-2	.	2	0	.	.
COc1ccc(NC(=O)Cn2c(=O)oc3cc(Cl)ccc32)c(OC)c1	-2	7	-1	17*	-4	2
CCN1C(=O)CC(N2CCC(C(=O)N3CCOCC3)CC2)C1=O (centres undefined)	-5	-7	8	3	1	.
C[C@H]1COc2cccc(N3CCSCC3)c2S(=O)(=O)N1C	4	.	5	-4	.	.
Cc1[nH]c2ccccc2c1/C=N/NC(=O)c1cccc(S(=O)(=O)Nc2ccccc2Cl)c1	21	-5	2	37*	6	11
CCOc1ccc(Oc2c(Cl)c(Br)nn(Cc3cccc4ccccc34)c2=O)cc1	-1	.	1	10	.	.
CCC(C)N1C(=O)CN(C2CCCCCC2)C(=O)C1c1ccccc1F (centres undefined)	1	5	-1	19*	5	-1
COc1cc(C(=O)NCCC2=CCCCC2)ccc1OC1CCN(C(C)=O)CC1	3	-1	-5	19*	-1	0
CCCCCCn1c(N(CC)CC)nc2c1c(=O)[nH]c(=O)n2C	5	7	-3	23*	9	-2
COC(=O)[C@H](C(C)C)N(Cc1cn(Cc2ccccc2)nn1)S(=O)(=O)c1ccc(F)cc1Br	-2	.	3	1	.	.
COC(=O)[C@@]12C[C@@H](CC(=O)NCc3ccc(C)o3)C(=O)N(Cc3ccc4c(c3)OCO4)C1=CCC(C)(C)C2	2	-5	7	17*	.	6
CC(C)CCCC(C)CCOC(=O)CN1CCCC1 (centres undefined)	1	5	-3	18*	3	-1
CSCC[C@H](NC(=O)[C@@H]1Cc2ccccc2CN1)C(=O)Nc1ccc2c(c1)OCO2	11	-10	2	18*	20	1
Cc1ccc(OCC(=O)Nc2cccc3nsnc23)c(C)c1	1	-2	0	33*	1	1
